{"data": "Results pooled from the literature", "note": "Each line is one published result; the experiments were not run side by side."}
{"SMILES": "N=c1c2c(-c3ccccc3)c(-c3ccccc3)n(Cc3ccccc3)c2ncn1[C@H]1CC[C@H](O)CC1", "system": "Caco-2", "conditions": "3 µM, 2 h, pH 7.4", "quantity": "efflux ratio", "result": 10}
{"SMILES": "Cc1ccccc1C(=O)NN=Cc1ccc(O)c(Br)c1", "system": "mouse, plasma", "conditions": "intraperitoneal, 1.6 mg/kg", "quantity": "Tmax", "result": "30 min"}
{"SMILES": "C[C@]12CC[C@H](O)CC1=CC[C@@H]1[C@@H]2CC[C@]2(C)C(n3cnc4ccccc43)=CC[C@@H]12.Cl", "system": "mouse, plasma", "conditions": "oral, 10 mg/kg", "quantity": "Tmax", "result": "25.2 min"}
{"SMILES": "C[C@H]1O[C@@H](O[C@H]2[C@@H](O)C[C@H](O[C@H]3[C@@H](O)C[C@H](O[C@H]4CC[C@@]5(C)[C@H](CC[C@@H]6[C@@H]5C[C@@H](O)[C@]5(C)[C@@H](C7=CC(=O)OC7)CC[C@]65O)C4)O[C@@H]3C)O[C@@H]2C)C[C@H](O)[C@@H]1O", "system": "Caco-2", "conditions": "10 µM, 1 h, pH 7.4", "quantity": "efflux ratio", "result": 5.33}
{"SMILES": "COc1ccc2[nH]cc(CCNc3nccc(Nc4cccc5c4ccn5C)n3)c2c1", "system": "mouse, plasma", "conditions": "oral, 28.6 mg/kg", "quantity": "Tmax", "result": "15 min"}
{"SMILES": "CC[C@H](C)[C@H](NC(=O)[C@H](CC(C)C)NC(=O)[C@H](Cc1c[nH]c2ccccc12)NC(=O)[C@H](CCC(N)=O)NC(=O)[C@@H](NC(=O)[C@H](Cc1ccccc1)NC(=O)[C@H](C)NC(=O)[C@H](CCCCNC(=O)COCCOCCNC(=O)COCCOCCNC(=O)CC[C@H](NC(=O)CCCCCCCCCCCCCCCCCCC(=O)O)C(=O)O)NC(=O)[C@H](CCC(N)=O)NC(=O)[C@H](C)NC(=O)[C@@H](NC(=O)[C@H](CCCCN)NC(=O)[C@H](CC(=O)O)NC(=O)[C@H](CC(C)C)NC(=O)C(C)(C)NC(=O)[C@@H](NC(=O)[C@H](CO)NC(=O)[C@H](Cc1ccc(O)cc1)NC(=O)[C@H](CC(=O)O)NC(=O)[C@H](CO)NC(=O)[C@@H](NC(=O)[C@H](Cc1ccccc1)NC(=O)[C@@H](NC(=O)CNC(=O)[C@H](CCC(=O)O)NC(=O)C(C)(C)NC(=O)[C@@H](N)Cc1ccc(O)cc1)[C@@H](C)O)[C@@H](C)O)[C@@H](C)CC)[C@@H](C)CC)C(C)C)C(=O)N[C@@H](C)C(=O)NCC(=O)NCC(=O)N1CCC[C@H]1C(=O)N[C@@H](CO)C(=O)N[C@@H](CO)C(=O)NCC(=O)N[C@@H](C)C(=O)N1CCC[C@H]1C(=O)N1CCC[C@H]1C(=O)N1CCC[C@H]1C(=O)N[C@@H](CO)C(N)=O", "system": "human, plasma", "conditions": "subcutaneous, 5 mg, patients", "quantity": "Cmax", "result": "379 ng/mL"}
{"SMILES": "NCC(=O)Nc1ccc(-n2nc(C(F)(F)F)cc2-c2ccc3c(ccc4ccccc43)c2)cc1", "system": "mouse, plasma", "conditions": "oral, 80 mg/kg, single dose", "quantity": "Tmax", "result": "600 min"}
{"SMILES": "N=C(N)NCCC[C@@H](NC(=O)[C@@H](N)Cc1ccccc1)C(=O)N[C@@H](Cc1ccccc1)C(=O)N[C@@H](CCCCN)C(N)=O", "system": "human, plasma", "conditions": "subcutaneous, 15 mg, multiple doses, once daily, patients", "quantity": "Cmax", "result": "726 ng/mL"}
{"SMILES": "N#Cc1cc(NC(=O)[C@H]2c3ccccc3C(=O)N(CC(F)(F)F)[C@@H]2c2cccnc2)ccc1F", "test": "general toxicity", "system": "beagle dog", "conditions": "oral, multiple doses", "quantity": "NOAEL", "result": "30 mg/kg"}
{"SMILES": "C[C@]12CC[C@H](n3ccnc3)CC1=CC[C@@H]1[C@@H]2CC[C@]2(C)C(n3cnc4ccccc43)=CC[C@@H]12.Cl.Cl", "system": "male CD-1 mouse, plasma", "conditions": "oral, 10 mg/kg", "quantity": "Tmax", "result": "1040 min"}
{"SMILES": "c1cc([C@H]2CC[C@]3(CC2)OO[C@]2(O3)C3CC4CC(C3)CC2C4)ccc1OCCN1CCOCC1", "system": "human, plasma", "conditions": "oral, 800 mg, patients", "quantity": "Cmax", "result": "1710 ng/mL"}
{"SMILES": "CC(=C/C=C/C(C)=C/C(=O)O)/C=C1\\CCCc2ccccc21", "system": "human, plasma", "conditions": "oral, 5 mg, single dose, fasted, healthy volunteers", "quantity": "Cmax", "result": "46.9 ng/mL"}
